Assay results as given in ChEMBL document CHEMBL1154121, “alpha-Substituted norstatines as the transition-state mimic in inhibitors of multiple digestive vacuole malaria aspartic proteases” (Bioorg Med Chem, 2009).
The source made the active and inactive calls. The calls are words filed in the database; no cut-off is given here.

Key:
Cathepsin D [1] = target: T1, Cathepsin D (Homo sapiens, UniProt P07339); assay: Ratio of compound Ki to KNI-10006 Ki for human liver cathepsin D
[2] = target: Beta-secretase 1 (Homo sapiens) (UniProt P56817); assay: Inhibition of human BACE1 at < 10 uM
Beta-secretase 1 (Homo sapiens), sequence (P56817 whole entry): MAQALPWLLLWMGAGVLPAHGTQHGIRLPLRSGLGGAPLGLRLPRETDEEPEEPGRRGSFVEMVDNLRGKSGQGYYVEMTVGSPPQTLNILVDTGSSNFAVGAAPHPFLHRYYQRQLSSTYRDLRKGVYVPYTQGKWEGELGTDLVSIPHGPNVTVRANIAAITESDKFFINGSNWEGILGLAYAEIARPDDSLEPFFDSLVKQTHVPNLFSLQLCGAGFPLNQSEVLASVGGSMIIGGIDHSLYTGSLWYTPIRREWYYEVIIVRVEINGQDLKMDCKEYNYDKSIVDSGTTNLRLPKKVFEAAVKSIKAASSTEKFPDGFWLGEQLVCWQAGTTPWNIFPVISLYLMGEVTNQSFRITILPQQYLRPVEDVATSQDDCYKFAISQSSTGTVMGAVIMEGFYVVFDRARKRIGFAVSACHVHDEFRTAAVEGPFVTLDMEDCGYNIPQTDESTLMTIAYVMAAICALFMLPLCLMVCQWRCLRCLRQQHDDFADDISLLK

Cathepsin D [3] = target: T1, Cathepsin D; assay: Inhibition of human liver cathepsin D
Summary of the method: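 Human liver cathepsin D activated 20 min at 37 °C in 100 mM sodium acetate pH 4.5, 10% glycerol, 0.01% Tween 20. Inhibitor serially diluted in DMSO (1% final) added before 3 µM DABCYL-Glu-Arg-Nle-Phe-Leu-Ser-Phe-Pro-EDANS; fluorescence increase read over 10 min. IC50 from Langmuir isotherm assuming competitive inhibition, converted to Ki via IC50/(1+[S]/Km); top concentration limited to 10.0 µM by inhibitor fluorescence.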

[4] = Selectivity ratio of Ki for human liver cathepsin D to Ki for Plasmodium falciparum plasmepsin-2 expressed in Escherichia coli BL21 (DE3)
Plasmodium falciparum = assay: Antiplasmodial activity against Plasmodium falciparum infected in erythrocyte culture; format: functional, organism-based
Plasmepsin I = Plasmepsin I (Plasmodium falciparum, UniProt P39898); assay: Inhibition of Plasmodium falciparum plasmepsin-1
Plasmepsin I, sequence (P39898 whole entry): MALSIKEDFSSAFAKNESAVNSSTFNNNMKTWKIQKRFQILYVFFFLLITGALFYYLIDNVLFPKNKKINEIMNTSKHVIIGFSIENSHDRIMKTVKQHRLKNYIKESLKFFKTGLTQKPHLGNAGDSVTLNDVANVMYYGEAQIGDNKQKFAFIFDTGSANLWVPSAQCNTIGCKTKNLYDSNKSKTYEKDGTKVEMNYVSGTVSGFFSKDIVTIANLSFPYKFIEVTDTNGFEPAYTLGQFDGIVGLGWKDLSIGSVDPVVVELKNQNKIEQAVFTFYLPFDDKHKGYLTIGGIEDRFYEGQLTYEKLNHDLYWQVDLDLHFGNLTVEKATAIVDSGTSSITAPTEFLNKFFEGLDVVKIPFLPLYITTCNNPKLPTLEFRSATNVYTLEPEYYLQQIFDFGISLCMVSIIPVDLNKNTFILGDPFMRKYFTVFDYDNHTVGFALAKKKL

[5] = Inhibition of Plasmodium falciparum plasmepsin-4
Summary of the method: (§1)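 Self-activated in 0.1 M sodium acetate pH 4.5, 37 °C, 5 min. Chromogenic substrate hydrolysis followed spectrophotometrically; Michaelis-Menten curves at ≥5 substrate levels with no inhibitor and two inhibitor concentrations, fitted together for Ki.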

Plasmepsin III = Plasmepsin III (Plasmodium falciparum, UniProt Q9Y006); assay: Inhibition of Plasmodium falciparum histo-aspartyl protease
Plasmepsin III, sequence (Q9Y006 whole entry): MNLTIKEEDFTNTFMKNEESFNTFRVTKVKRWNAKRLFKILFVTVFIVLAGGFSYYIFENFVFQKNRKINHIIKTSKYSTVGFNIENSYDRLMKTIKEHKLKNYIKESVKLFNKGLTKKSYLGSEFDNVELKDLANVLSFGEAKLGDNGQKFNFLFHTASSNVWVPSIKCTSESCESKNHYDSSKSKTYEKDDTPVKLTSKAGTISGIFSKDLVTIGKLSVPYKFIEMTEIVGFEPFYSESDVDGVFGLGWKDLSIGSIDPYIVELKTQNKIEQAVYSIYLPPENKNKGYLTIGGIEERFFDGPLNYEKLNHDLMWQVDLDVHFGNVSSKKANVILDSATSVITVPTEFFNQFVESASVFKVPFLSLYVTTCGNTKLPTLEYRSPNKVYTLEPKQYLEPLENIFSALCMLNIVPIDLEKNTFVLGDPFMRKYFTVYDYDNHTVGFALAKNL

[6] = Inhibition of Plasmodium ovale plasmepsin-4 expressed in Escherichia coli BL21 (DE3) by spectrophotometric assay with chromogenic substrate
Aspartic protease PM4 = Aspartic protease PM4 (Plasmodium vivax, UniProt O60989); assay: Inhibition of Plasmodium vivax plasmepsin-4 expressed in Escherichia coli BL21 (DE3) by spectrophotometric assay with chromogenic substrate
Aspartic protease PM4, sequence (O60989 whole entry): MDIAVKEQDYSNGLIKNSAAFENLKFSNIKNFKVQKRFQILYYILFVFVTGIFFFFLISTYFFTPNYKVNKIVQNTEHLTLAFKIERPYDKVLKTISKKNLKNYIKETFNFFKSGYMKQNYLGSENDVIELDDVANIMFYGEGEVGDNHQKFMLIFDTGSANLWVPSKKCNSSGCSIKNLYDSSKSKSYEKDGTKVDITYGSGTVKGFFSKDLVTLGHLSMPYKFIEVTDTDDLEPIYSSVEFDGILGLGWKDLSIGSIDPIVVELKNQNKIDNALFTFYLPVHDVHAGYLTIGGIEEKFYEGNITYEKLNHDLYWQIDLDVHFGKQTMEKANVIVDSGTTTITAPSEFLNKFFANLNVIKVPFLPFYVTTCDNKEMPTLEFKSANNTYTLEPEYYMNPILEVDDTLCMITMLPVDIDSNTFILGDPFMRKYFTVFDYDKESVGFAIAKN

[7] = Inhibition of Plasmodium malariae plasmepsin-4 expressed in Escherichia coli BL21 (DE3) by spectrophotometric assay with chromogenic substrate
Plasmepsin II = Plasmepsin II (Plasmodium falciparum, UniProt P46925); assay: Inhibition of Plasmodium falciparum plasmepsin-2 expressed in Escherichia coli BL21 (DE3) by spectrophotometric assay with chromogenic substrate
Plasmepsin II, sequence (P46925 whole entry): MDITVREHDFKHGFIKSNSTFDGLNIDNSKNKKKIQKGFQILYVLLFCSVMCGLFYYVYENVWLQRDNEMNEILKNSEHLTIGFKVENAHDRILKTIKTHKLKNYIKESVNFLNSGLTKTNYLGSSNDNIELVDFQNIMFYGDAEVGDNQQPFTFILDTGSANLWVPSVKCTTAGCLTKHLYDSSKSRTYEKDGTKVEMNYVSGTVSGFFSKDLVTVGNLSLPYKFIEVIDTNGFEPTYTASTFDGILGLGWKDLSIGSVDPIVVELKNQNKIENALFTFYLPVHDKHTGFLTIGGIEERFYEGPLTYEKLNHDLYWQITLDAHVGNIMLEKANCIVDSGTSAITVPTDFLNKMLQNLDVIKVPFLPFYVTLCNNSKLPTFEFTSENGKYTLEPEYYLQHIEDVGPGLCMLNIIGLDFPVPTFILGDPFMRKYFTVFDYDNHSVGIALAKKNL

[8] = Inhibition of Plasmodium falciparum plasmepsin-4 expressed in Escherichia coli BL21 (DE3) by spectrophotometric assay with chromogenic substrate
[9] = test system: Human immunodeficiency virus 1; assay: Antiviral activity against HIV1 3B infected in human MT4 cells; format: functional, organism-based; conditions: Human immunodeficiency virus 1, 3B
Protease = Protease (Human immunodeficiency virus 1, UniProt Q9YQ12); assay: Inhibition of HIV1 protease
Protease, sequence (Q9YQ12 whole entry): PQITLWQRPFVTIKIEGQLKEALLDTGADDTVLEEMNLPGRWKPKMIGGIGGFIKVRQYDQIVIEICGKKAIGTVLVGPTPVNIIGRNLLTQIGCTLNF
Summary of the method: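 Recombinant HIV-1 protease expressed in E. coli; Ki from fluorometric assay, two independent measurements; a reference inhibitor included to check variability, standard deviation ±50% of mean.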

[10] = test system: Human immunodeficiency virus 1; assay: Antiviral activity against HIV1 replication in infected cells; format: functional, organism-based
[11] = Inhibition of Plasmodium malariae plasmepsin-4; summary of the method: as §1

T1 sequence (P07339 65-162 limits assumed): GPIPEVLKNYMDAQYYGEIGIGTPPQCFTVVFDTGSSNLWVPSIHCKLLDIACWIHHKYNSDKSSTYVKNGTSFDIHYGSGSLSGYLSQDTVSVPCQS
T1 sequence (P07339 169-412 limits assumed): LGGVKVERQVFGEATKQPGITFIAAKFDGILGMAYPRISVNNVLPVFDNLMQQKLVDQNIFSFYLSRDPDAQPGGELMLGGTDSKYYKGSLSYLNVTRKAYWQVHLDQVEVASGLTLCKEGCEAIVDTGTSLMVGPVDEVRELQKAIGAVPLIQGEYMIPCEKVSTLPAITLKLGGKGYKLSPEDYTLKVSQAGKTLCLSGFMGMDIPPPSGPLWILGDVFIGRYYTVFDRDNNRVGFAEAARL

For `Cc1cccc(C)c1OCC(=O)NCC(O)(CCc1ccccc1)C(=O)N[C@@H](Cc1ccccc1)C(=O)N[C@H]1c2ccccc2C[C@H]1O` (stereo in doubt; (A)-20) [listing 1 of 2 here], the Ratio Ki (Cathepsin D [1]) was 5000 and the Activity [2] was “inactive”.
With `Cc1cccc(C)c1OCC(=O)N[C@@H](Cc1ccccc1)[C@H](O)C(=O)N1CSC(C)(C)[C@H]1C(=O)N[C@H]1c2ccccc2C[C@H]1O` the Ki (Cathepsin D [3]) was 2 nM, the Ratio Ki [4] was 4 and the IC50 (Plasmodium falciparum) was 6800 nM. The IC50 (Plasmepsin I) was 280 nM, the IC50 [5] was 15 nM and the IC50 (Plasmepsin III) was 690 nM.
In the case of `Cc1cccc(C)c1OCC(=O)NC[C@](O)(CCc1ccccc1)C(=O)N1CSC(C)(C)[C@H]1C(=O)N[C@H]1c2ccccc2C[C@H]1O`, the Ki (Cathepsin D [3]) is reported as over 10000 nM, the Ratio Ki (Cathepsin D [1]) is reported as 5000 and the Ki [6] is reported as 6500 nM. It also gave a Ki (Aspartic protease PM4) of 2200 nM, a Ki [7] of over 20000 nM and a Ki (Plasmepsin II) of 7400 nM. For the same compound, the Ki [8] was 5500 nM.
`Cc1cccc(C)c1OCC(=O)NC[C@@](O)(CCc1ccccc1)C(=O)N1CSC(C)(C)[C@H]1C(=O)N[C@H]1c2ccccc2C[C@H]1O` gave a Ki (Cathepsin D [3]) of over 10000 nM, a Ratio Ki (Cathepsin D [1]) of 5000 and an EC50 [9] of 6400 nM. For the same compound, the Ki [6] was 4500 nM, the Ki (Aspartic protease PM4) was 370 nM and the Ki [7] was 7900 nM. It also gave a Ki (Plasmepsin II) of 1400 nM and a Ki [8] of 3100 nM.
For `Cc1cccc(C)c1OCC(=O)NC[C@](O)(CCc1ccccc1)C(=O)N1CSC(C)(C)[C@@H]1C(=O)N[C@H]1c2ccccc2C[C@H]1O`, the Ki (Cathepsin D [3]) was over 10000 nM, the Ratio Ki (Cathepsin D [1]) was 5000 and the Ki [6] was 880 nM. The Ki (Aspartic protease PM4) was 340 nM, the Ki [7] was 1600 nM and the Ki (Plasmepsin II) was 7600 nM. It also gave a Ki [8] of 10700 nM.
`Cc1cccc(C)c1OCC(=O)NCC(O)(CCc1ccccc1)C(=O)N1CCC[C@H]1C(=O)N[C@H]1c2ccccc2C[C@H]1O` (stereo in doubt; (B)-19) [listing 1 of 2 here] gave a Ki [6] of 10300 nM, a Ki (Aspartic protease PM4) of 1300 nM and a Ki [7] of 13000 nM. The Ki (Plasmepsin II) was over 20000 nM and the Ki [8] was 26900 nM.
In the case of `COC(=O)N[C@H](C(=O)NN(Cc1ccccc1)C[C@@](O)(Cc1ccccc1)C(=O)N[C@H]1c2ccccc2C[C@H]1O)C(C)(C)C`, the Ki (Protease) is reported as 6 nM, the EC50 [10] is reported as 1900 nM and the Ki [5] is reported as 12000 nM.
With `Cc1cccc(C)c1OCC(=O)NCC(O)(CCc1ccccc1)C(=O)N[C@@H](Cc1ccccc1)C(=O)N[C@H]1c2ccccc2C[C@H]1O` (stereo in doubt; (B)-20) [listing 1 of 2 here] the Ki (Cathepsin D [3]) was over 10000 nM and the Ki (Protease) was 1000 nM.
`Cc1ccccc1CNC(=O)[C@H]1N(C(=O)[C@@H](O)[C@H](Cc2ccccc2)NC(=O)c2cccc(O)c2C)CSC1(C)C` showed a Ki [11] of 110 nM.
For `Cc1cccc(C)c1OCC(=O)NCC(O)(CCc1ccccc1)C(=O)N1CCC[C@H]1C(=O)N[C@H]1c2ccccc2C[C@H]1O` (stereo in doubt; (B)-19) [listing 2 of 2 here], the Ratio Ki (Cathepsin D [1]) was 5000.
In the case of `COC(=O)N[C@H](C(=O)NN(Cc1ccccc1)C[C@](O)(Cc1ccccc1)C(=O)N[C@H]1c2ccccc2C[C@H]1O)C(C)(C)C`, the Ki (Protease) is reported as 2200 nM, the EC50 [10] is reported as over 10000 nM and the Ki [5] is reported as 48000 nM.
In the case of `Cc1cccc(C)c1OCC(=O)NCC(O)(CCc1ccccc1)C(=O)N[C@@H](Cc1ccccc1)C(=O)N[C@H]1c2ccccc2C[C@H]1O` (stereo in doubt; (B)-20) [listing 2 of 2 here], the Ratio Ki (Cathepsin D [1]) is reported as 5000 and the Activity [2] is reported as “inactive”.
With `Cc1cccc(C)c1OCC(=O)NCC(O)(CCc1ccccc1)C(=O)N1CCC[C@H]1C(=O)N[C@H]1c2ccccc2C[C@H]1O` (stereo in doubt; (A)-19) [listing 1 of 2 here] the Ki (Cathepsin D [3]) was over 10000 nM, the Ki [6] was 7200 nM and the Ki (Aspartic protease PM4) was 2200 nM. The Ki [7] was 14500 nM, the Ki (Plasmepsin II) was over 20000 nM and the Ki [8] was 30200 nM.
Compound `Cc1cccc(C)c1OCC(=O)NCC(O)(CCc1ccccc1)C(=O)N[C@@H](Cc1ccccc1)C(=O)N[C@H]1c2ccccc2C[C@H]1O` (stereo in doubt; (A)-20) [listing 2 of 2 here] has a Ki (Cathepsin D [3]) of over 10000 nM and a Ki [8] of over 20000 nM.
For `Cc1cccc(C)c1OCC(=O)NC[C@@](O)(CCc1ccccc1)C(=O)N1CSC(C)(C)[C@@H]1C(=O)N[C@H]1c2ccccc2C[C@H]1O`, the Ki (Cathepsin D [3]) was over 10000 nM, the Ratio Ki (Cathepsin D [1]) was 5000 and the Ratio Ki [4] was over 20000. The Ki [6] was 1000 nM, the Ki (Aspartic protease PM4) was 390 nM and the Ki [7] was 1100 nM. For the same compound, the Ki (Plasmepsin II) was 440 nM and the Ki [8] was 6300 nM.
`Cc1cccc(C)c1OCC(=O)NCC(O)(CCc1ccccc1)C(=O)N1CCC[C@H]1C(=O)N[C@H]1c2ccccc2C[C@H]1O` (stereo in doubt; (A)-19) [listing 2 of 2 here] showed a Ratio Ki (Cathepsin D [1]) of 5000.
In the case of `Cc1cccc(C)c1OCC(=O)NC[C@](O)(Cc1ccccc1)C(=O)N1CSC(C)(C)[C@@H]1C(=O)N[C@H]1c2ccccc2C[C@H]1O`, the Ki (Cathepsin D [3]) is reported as over 10000 nM, the Ratio Ki (Cathepsin D [1]) is reported as 5000 and the Activity [2] is reported as “inactive”. It also gave a Ki (Protease) of 670 nM, a Ki [6] of 610 nM and a Ki (Aspartic protease PM4) of 120 nM. For the same compound, the Ki [7] was 420 nM, the Ki (Plasmepsin II) was 1700 nM and the Ki [8] was 1700 nM.
For `Cc1cccc(C)c1OCC(=O)NC[C@](O)(Cc1ccccc1)C(=O)N1CSC(C)(C)[C@H]1C(=O)N[C@H]1c2ccccc2C[C@H]1O`, the Ki (Cathepsin D [3]) was over 10000 nM, the Ratio Ki (Cathepsin D [1]) was 5000 and the Activity [2] was “inactive”. It also gave a Ki [6] of 530 nM, a Ki (Aspartic protease PM4) of 190 nM and a Ki [7] of 250 nM. It also gave a Ki (Plasmepsin II) of over 20000 nM and a Ki [8] of 720 nM.
For `Cc1cccc(C)c1OCC(=O)NC[C@@](O)(Cc1ccccc1)C(=O)N1CSC(C)(C)[C@@H]1C(=O)N[C@H]1c2ccccc2C[C@H]1O`, the Ki (Cathepsin D [3]) was over 10000 nM, the Ratio Ki (Cathepsin D [1]) was 5000 and the Activity [2] was “inactive”. The Ki [6] was 1300 nM, the Ki (Aspartic protease PM4) was 160 nM and the Ki [7] was 210 nM. The Ki (Plasmepsin II) was 830 nM and the Ki [8] was 1700 nM.
In the case of `Cc1cccc(C)c1OCC(=O)NC[C@@](O)(Cc1ccccc1)C(=O)N1CSC(C)(C)[C@H]1C(=O)N[C@H]1c2ccccc2C[C@H]1O`, the Ki (Cathepsin D [3]) is reported as over 10000 nM, the Ratio Ki (Cathepsin D [1]) is reported as 5000 and the Activity [2] is reported as “inactive”. For the same compound, the Ki [6] was 110 nM, the Ki (Aspartic protease PM4) was 160 nM and the Ki [7] was 260 nM. The Ki (Plasmepsin II) was over 20000 nM and the Ki [8] was 700 nM.
